Measured values published in ChEMBL document CHEMBL2177000, “Pharmacokinetic optimization of class-selective histone deacetylase inhibitors and identification of associated candidate predictive biomarkers of hepatocellular carcinoma tumor response” (J Med Chem, 2012).

What was measured:
[1] = test system: Mus musculus; experiment: Oral bioavailability in BALB/C mouse at 10 mg/kg by LC-MS/MS method; type: ADME, organism-based; conditions: in vivo
Summary of the method: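 Bioavailability from single-dose iv (2 mg/kg, 5% DMSO/40% PEG400/55% saline) and oral gavage (10 mg/kg, 0.445% microcrystalline cellulose microsuspension) studies in BALB/C nude mice (N = 16 per arm); plasma at eight (po) or nine (iv) time points, LC-MS/MS, noncompartmental analysis.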

[2] = Clearance in BALB/C mouse at 10 mg/kg, po or 2 mg/kg, iv by LC-MS/MS method; type: ADME, organism-based; conditions: in vivo
Summary of the method: (§1)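 Female-unspecified BALB/C nude mice (15−20 g, N = 16 per arm); iv bolus 2 mg/kg in 5% DMSO/40% PEG400/55% saline and/or oral gavage 10 mg/kg as 0.445% microcrystalline cellulose microsuspension. Blood sampled at nine (iv) or eight (po) time points into sodium heparin tubes; plasma by LC-MS/MS; noncompartmental analysis.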

[3] = test system: Mus musculus; experiment: AUC in BALB/C mouse at 10 mg/kg, po or 2 mg/kg, iv by LC-MS/MS method; type: ADME, organism-based, Plasma; conditions: in vivo; summary of the method: as §1
[4] = test system: Mus musculus; experiment: Half life in BALB/C mouse at 10 mg/kg, po or 2 mg/kg, iv by LC-MS/MS method; type: ADME, organism-based; conditions: in vivo; summary of the method: as §1
[5] = test system: Mus musculus; experiment: Cmax in BALB/C mouse at 10 mg/kg, po or 2 mg/kg, iv by LC-MS/MS method; type: ADME, organism-based; conditions: in vivo; summary of the method: as §1
[6] = test system: Mus musculus; experiment: Tmax in BALB/C mouse at 10 mg/kg, po or 2 mg/kg, iv by LC-MS/MS method; type: ADME, organism-based; conditions: in vivo
Summary of the method: (§2)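 Single-dose PK: iv bolus 2 mg/kg in 5% DMSO/40% PEG400/55% saline and/or oral gavage 10 mg/kg as 0.445% microcrystalline cellulose microsuspension; BALB/C nude mice (15−20 g, N = 16 per arm) or male Sprague−Dawley rats (250 ± 20 g, N = 3). Blood at eight (po) or nine (iv) time points into sodium heparin, plasma by LC-MS/MS, noncompartmental analysis.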

[7] = Clearance in mouse liver microsomes at 1 uM incubated for 10 mins by LC-MS/MS method; type: ADME, Microsome
Summary of the method: (§3)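 Liver microsomes (human or mouse, 0.5 mg/mL) in 100 mM potassium phosphate pH 7.4 with 1 μM compound, prewarmed 10 min at 37 °C, started with NADPH (10 mM); stopped at 0, 3, 6, 9, 15, 30 min with ice-cold methanol containing tolbutamide internal standard; LC-MS/MS. Hepatic clearance (mL/min/kg) calculated from intrinsic clearance.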

[8] = Clearance in human liver microsomes at 1 uM incubated for 10 mins by LC-MS/MS method; type: ADME, Microsome; summary of the method: as §3
[9] = Oral bioavailability in Sprague-Dawley rat at 10 mg/kg by LC-MS/MS method; type: ADME, organism-based; conditions: in vivo; summary of the method: as §2
[10] = Volume of distribution at steady state in Sprague-Dawley rat at 10 mg/kg, po or 2 mg/kg, iv by LC-MS/MS method; type: ADME, organism-based; conditions: in vivo, read-out: Vdss; summary of the method: as §2
[11] = Clearance in Sprague-Dawley rat at 10 mg/kg, po or 2 mg/kg, iv by LC-MS/MS method; type: ADME, organism-based; conditions: in vivo
Summary of the method: (§4)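 Male Sprague−Dawley rats (250 ± 20 g; N = 3); iv bolus 2 mg/kg in 5% DMSO/40% PEG400/55% saline and/or gavage 10 mg/kg in 0.445% microcrystalline cellulose microsuspension; plasma from heparinized blood at eight (po) or nine (iv) time points, LC-MS/MS, noncompartmental analysis.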

[12] = AUC in Sprague-Dawley rat at 10 mg/kg, po or 2 mg/kg, iv by LC-MS/MS method; type: ADME, organism-based; conditions: plasma; summary of the method: as §4
[13] = Cmax in Sprague-Dawley rat at 10 mg/kg, po or 2 mg/kg, iv by LC-MS/MS method; type: ADME, organism-based; conditions: in vivo; summary of the method: as §4
[14] = Tmax in Sprague-Dawley rat at 10 mg/kg, po or 2 mg/kg, iv by LC-MS/MS method; type: ADME, organism-based; conditions: in vivo; summary of the method: as §2
[15] = target: Histone deacetylase (Homo sapiens) (UniProt Q13547+O15379+Q9UBN7+Q92769+Q9UQL6+Q8WUI4+Q9BY41+Q96DB2+P56524+Q9UKV0+Q969S8); experiment: Inhibition of Class 1 histone deacetylase in human HeLa cells assessed as induction in p21 protein expression at 3 uM incubated for 16 hrs by luciferase reporter gene assay relative to HDAC inhibitor entinostat; type: cell-based; set-up: scale not given: the % may be the effect or the level left

CN1C[C@H](C(=O)Nc2ccc(Cl)cc2)[C@@H](c2ccc(/C=C/C(=O)Nc3ccccc3N)cc2)C1 (racemic)
F [1]: 75%
clearance [2]: 39 mL/min/kg
AUC [3]: 2946 ng·h/mL
t1/2 [4]: 14 h
Cmax [5]: 324 ng/mL
Tmax [6]: 1 h
CLhep predicted at 1 µM [7]: 35 mL/min/kg
CLhep predicted at 1 µM [8]: 5 mL/min/kg

CN1C[C@H](C(=O)Nc2ccc(Cl)cc2)[C@@H](c2ccc(/C=C/C(=O)Nc3ccccc3N)nn2)C1 (racemic)
bioavailability [9]: 9%
Vd [10]: 19 L
clearance [11]: 120 mL/min/kg
AUC [12]: 116 ng·h/mL
Cmax [13]: 33 ng/mL
Tmax [14]: 4 h
CLhep predicted at 1 µM [7]: 41 mL/min/kg
CLhep predicted at 1 µM [8]: 12 mL/min/kg
Activity [15]: > 300%
